Results as given in ChEMBL document CHEMBL1142636 (2000).
≈ marks a conversion by molar mass, not a printed value.

Columns and labels:
[1] = tested on: SW-620; test: Growth inhibition of human SW620 cells; assay type: functional
How it was run: (§1)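 Tested at the NCI in its human disease-oriented in vitro screen of 60 tumour cell lines, following the Monks et al. methods. Activity is expressed as GI50, given as log molar values.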

[2] = Growth inhibition of human […] cells; assay type: functional
[3] = tested on: SK-MEL-28; test: Growth inhibition of human SK-MEL-28 cells; assay type: functional; how it was run: as §1
[4] = tested on: SF-268; test: Growth inhibition of human SF268 cells; assay type: functional; how it was run: as §1
[5] = tested on: IGROV-1; test: Growth inhibition of human IGROV1 cells; assay type: functional
[6] = tested on: M19-MEL; test: Growth inhibition of human M19-MEL cells; assay type: functional
[7] = tested on: Malme-3M; test: Growth inhibition of human MALME-3M cells; assay type: functional
[8] = tested on: SK-MEL-2; test: Growth inhibition of human SK-MEL-2 cells; assay type: functional; how it was run: as §1
[9] = tested on: UO-31; test: Growth inhibition of human UO31 cells; assay type: functional; how it was run: as §1
[10] = tested on: M14; test: Growth inhibition of human M14 cells; assay type: functional
[11] = tested on: CCRF-CEM; test: Growth inhibition of human CCRF-CEM cells; assay type: functional
[12] = tested on: SF-539; test: Growth inhibition of human SF539 cells; assay type: functional; how it was run: as §1
[13] = tested on: HCC 2998; test: Growth inhibition of human HCC2998 cells; assay type: functional
[14] = tested on: HOP-92; test: Growth inhibition of human HOP92 cells; assay type: functional
[15] = tested on: NCI-H522; test: Growth inhibition of human NCI-H522 cells; assay type: functional
[16] = tested on: HOP-62; test: Growth inhibition of human HOP62 cells; assay type: functional
[17] = tested on: HT-29; test: Growth inhibition of human HT29 cells; assay type: functional
[18] = tested on: 786-0; test: Growth inhibition of human 786-0 cells; assay type: functional
[19] = Growth inhibition of human RPMI8266 cells; assay type: functional
[20] = tested on: DMS-273; test: Growth inhibition of human DMS273 cells; assay type: functional
[21] = tested on: NCI-H226; test: Growth inhibition of human NCI-H226 cells; assay type: functional
[22] = tested on: SN12C; test: Growth inhibition of human SN12C cells; assay type: functional; how it was run: as §1
[23] = tested on: TK-10; test: Growth inhibition of human TK10 cells; assay type: functional; how it was run: as §1
[24] = tested on: A549; test: Growth inhibition of human A549 cells; assay type: functional
[25] = Growth inhibition of human DMS144 cells; assay type: functional
[26] = Growth inhibition of human OVACR5 cells; assay type: functional
[27] = tested on: NCI-H322M; test: Growth inhibition of human NCI-H322M cells; assay type: functional
[28] = tested on: SK-OV-3; test: Growth inhibition of human SK-OV-3 cells; assay type: functional; how it was run: as §1
[29] = Growth inhibition of human OVACR8 cells; assay type: functional
[30] = tested on: DLD-1; test: Growth inhibition of human DLD1 cells; assay type: functional
[31] = tested on: KM12; test: Growth inhibition of human KM12 cells; assay type: functional
[32] = tested on: SNB-75; test: Growth inhibition of human SNB75 cells; assay type: functional; how it was run: as §1
[33] = Growth inhibition of human HL60(TB) cells; assay type: functional, HL-60(TB); settings: HL-60
[34] = tested on: U-251; test: Growth inhibition of human U251 cells; assay type: functional; how it was run: as §1
[35] = tested on: NCI-H460; test: Growth inhibition of human NCI-H460 cells; assay type: functional
[36] = tested on: KM-20L2; test: Growth inhibition of human KM20L2 cells; assay type: functional
[37] = tested on: SNB-19; test: Growth inhibition of human SNB19 cells; assay type: functional; how it was run: as §1
[38] = tested on: HCT-116; test: Growth inhibition of human HCT116 cells; assay type: functional
[39] = Growth inhibition of human LXFL529 cells; assay type: functional; settings: LXFL 529
[40] = tested on: SK-MEL-5; test: Growth inhibition of human SK-MEL-5 cells; assay type: functional; settings: for EC50: read-out: ED50 (the source's name); how it was run: as §1
[41] = tested on: MOLT-4; test: Growth inhibition of human MOLT4 cells; assay type: functional
[42] = tested on: K562; test: Growth inhibition of human K562 cells; assay type: functional
[43] = tested on: COLO 205; test: Growth inhibition of human COLO205 cells; assay type: functional; settings: for EC50: read-out: ED50 (the source's name)
[44] = tested on: LOX IMVI; test: Growth inhibition of human LOX IMVI cells; assay type: functional
[45] = tested on: ACHN; test: Growth inhibition of human ACHN cells; assay type: functional
[46] = tested on: UACC-62; test: Growth inhibition of human UACC62 cells; assay type: functional; how it was run: as §1
[47] = tested on: SR; test: Growth inhibition of human SR cells; assay type: functional; how it was run: as §1
[48] = tested on: HCT-15; test: Growth inhibition of human HCT15 cells; assay type: functional
[49] = tested on: KB; test: Growth inhibition of human KB cells; assay type: functional; settings: read-out: ED50 (the source's name)
How it was run: (§2)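 In-house cytotoxicity assay following an NCI protocol, run on a panel of human tumour lines: KB nasopharyngeal epidermoid carcinoma and HCT-8 ileocecal adenocarcinoma. Potency is reported as ED50 in µg/mL.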

[50] = tested on: HCT-8; test: Growth inhibition of human HCT8 cells; assay type: functional; settings: read-out: ED50 (the source's name); how it was run: as §2
[51] = Growth inhibition of human OVACR4 cells; assay type: functional
[52] = tested on: RXF 393; test: Growth inhibition of human […] cells; assay type: functional

COc1cc(Cn2c3ccccc3c3cc(C)cc(OC)c32)cc2c1[nH]c1ccccc12
GI50 [1]: 13.5 µM
GI50 [2]: 10.2 µM
GI50 [3]: 25.1 µM
GI50 [4]: 17.4 µM
GI50 [5]: 25.1 µM
GI50 [6]: 25.1 µM
GI50 [7]: 25.1 µM
GI50 [8]: 25.1 µM
GI50 [9]: 25.1 µM
GI50 [10]: 6.31 µM
GI50 [11]: 12 µM
GI50 [12]: 9.77 µM
GI50 [13]: 25.1 µM
GI50 [14]: 5.37 µM
GI50 [15]: 5.37 µM
GI50 [16]: 6.61 µM
GI50 [17]: 17 µM
GI50 [18]: 25.1 µM
GI50 [19]: 25.1 µM
GI50 [20]: 15.1 µM
GI50 [21]: 17 µM
GI50 [22]: 25.1 µM
GI50 [23]: 25.1 µM
GI50 [24]: 23.4 µM
GI50 [25]: 20 µM
GI50 [26]: 25.1 µM
GI50 [27]: 25.1 µM
GI50 [28]: 25.1 µM
GI50 [29]: 10.5 µM
GI50 [30]: 25.1 µM
GI50 [31]: 10.2 µM
GI50 [32]: 22.9 µM
GI50 [33]: 12.3 µM
GI50 [34]: 25.1 µM
GI50 [35]: 10.7 µM
GI50 [36]: 15.5 µM
GI50 [37]: 25.1 µM
GI50 [38]: 25.1 µM
GI50 [39]: 17 µM
GI50 [40]: 25.1 µM
GI50 [41]: 8.51 µM
GI50 [42]: 9.77 µM
GI50 [43]: 25.1 µM
GI50 [44]: 8.13 µM
GI50 [45]: 12.3 µM
GI50 [46]: 15.1 µM
GI50 [47]: 16.6 µM
GI50 [48]: 17 µM

COc1cccc2c3c([nH]c12)C(=O)C=C(C)C3=O
EC50 [49]: 4.95 µg/mL (≈ 20.5 µM)
EC50 [40]: 3.55 µg/mL (≈ 14.7 µM)
EC50 [43]: 4.22 µg/mL (≈ 17.5 µM)
EC50 [50]: 5.3 µg/mL (≈ 22 µM)

COc1cccc2c3c([nH]c12)C(=O)C(C)=CC3=O
EC50 [49]: 0.92 µg/mL (≈ 3.81 µM)
EC50 [40]: 5.5 µg/mL (≈ 22.8 µM)
EC50 [43]: 5.18 µg/mL (≈ 21.5 µM)
EC50 [50]: 4.7 µg/mL (≈ 19.5 µM)

COc1ccc2c3c([nH]c2c1)C(=O)C(C)=CC3=O
EC50 [49]: 4.51 µg/mL (≈ 18.7 µM)
EC50 [40]: 3.92 µg/mL (≈ 16.2 µM)
EC50 [43]: 4.51 µg/mL (≈ 18.7 µM)
EC50 [50]: 5.09 µg/mL (≈ 21.1 µM)

CC(C)=CCCC1(C)C=Cc2c(ccc3c2[nH]c2cc(O)c(C)cc23)O1 (centres undefined)
GI50 [1]: 4.68 µM
GI50 [2]: 4.79 µM
GI50 [4]: 5.01 µM
GI50 [6]: 6.92 µM
GI50 [7]: 5.25 µM
GI50 [8]: 6.46 µM
GI50 [10]: 3.89 µM
GI50 [11]: 5.01 µM
GI50 [12]: 4.57 µM
GI50 [13]: 4.68 µM
GI50 [14]: 4.27 µM
GI50 [15]: 3.89 µM
GI50 [16]: 4.79 µM
GI50 [17]: 4.9 µM
GI50 [18]: 4.27 µM
GI50 [19]: 6.61 µM
GI50 [20]: 5.01 µM
GI50 [21]: 7.08 µM
GI50 [22]: 4.68 µM
GI50 [23]: 16.6 µM
GI50 [24]: 6.61 µM
GI50 [25]: 7.08 µM
GI50 [26]: 19.5 µM
GI50 [27]: 6.61 µM
GI50 [51]: 7.94 µM
GI50 [29]: 3.8 µM
GI50 [30]: 8.91 µM
GI50 [31]: 4.79 µM
GI50 [32]: 12.9 µM
GI50 [52]: 5.25 µM
GI50 [33]: 9.55 µM
GI50 [34]: 4.57 µM
GI50 [35]: 4.68 µM
GI50 [36]: 5.25 µM
GI50 [37]: 25.1 µM
GI50 [38]: 8.71 µM
GI50 [39]: 5.13 µM
GI50 [40]: 4.9 µM
GI50 [41]: 4.17 µM
GI50 [42]: 5.62 µM
GI50 [44]: 4.57 µM
GI50 [45]: 6.76 µM
GI50 [46]: 9.33 µM
GI50 [47]: 5.5 µM
GI50 [48]: 5.01 µM

CC1=CC(=O)c2[nH]c3ccc(C)cc3c2C1=O
EC50 [49]: 0.92 µg/mL (≈ 4.08 µM)
EC50 [40]: 0.66 µg/mL (≈ 2.93 µM)
EC50 [43]: 3.52 µg/mL (≈ 15.6 µM)
EC50 [50]: 6.49 µg/mL (≈ 28.8 µM)

CC1=CC(=O)c2[nH]c3ccc(Cl)cc3c2C1=O
EC50 [49]: 4.39 µg/mL (≈ 17.9 µM)
EC50 [40]: 0.83 µg/mL (≈ 3.38 µM)
EC50 [43]: > 20 µg/mL
EC50 [50]: 6.45 µg/mL (≈ 26.3 µM)

COc1cc(CO)cc2c1[nH]c1ccccc12 [KOENOLINE]
GI50 [21]: 1.74 µM
TGI ([21]; read-out: pTGI): 5.25 µM

COc1ccc2c3c([nH]c2c1)C(=O)C=C(C)C3=O
EC50 [49]: > 20 µg/mL
EC50 [40]: 7.25 µg/mL (≈ 30.1 µM)
EC50 [43]: > 20 µg/mL
EC50 [50]: > 20 µg/mL
